By Ki is commonly meant a measure of affinity in units of concentration, obtained from inhibition or displacement. Broadly, the half-life is the time in which the quantity being followed falls by half. A high value points to slow loss. Usually bioavailability stands for dose-corrected exposure relative to a reference, in per cent. Higher therefore signals much systemic uptake.

The target in series [1] is T1, GABA-A receptor; alpha-2/beta-3/gamma-2 (Homo sapiens, UniProt P18507+P28472+P47869).
T1 sequence (P18507 whole entry): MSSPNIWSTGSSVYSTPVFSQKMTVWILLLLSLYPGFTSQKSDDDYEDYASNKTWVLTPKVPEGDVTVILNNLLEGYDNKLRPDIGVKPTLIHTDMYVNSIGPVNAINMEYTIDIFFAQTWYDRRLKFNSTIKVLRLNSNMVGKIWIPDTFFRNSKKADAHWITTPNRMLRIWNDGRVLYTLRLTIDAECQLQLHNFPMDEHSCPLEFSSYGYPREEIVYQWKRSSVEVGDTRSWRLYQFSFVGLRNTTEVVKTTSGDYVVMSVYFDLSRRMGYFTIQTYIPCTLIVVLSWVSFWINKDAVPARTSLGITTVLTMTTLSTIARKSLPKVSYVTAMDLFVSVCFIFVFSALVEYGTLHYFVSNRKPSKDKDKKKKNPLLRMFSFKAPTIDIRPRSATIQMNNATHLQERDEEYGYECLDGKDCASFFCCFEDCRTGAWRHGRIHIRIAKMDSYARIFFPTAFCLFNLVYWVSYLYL
T1 sequence (P28472 whole entry): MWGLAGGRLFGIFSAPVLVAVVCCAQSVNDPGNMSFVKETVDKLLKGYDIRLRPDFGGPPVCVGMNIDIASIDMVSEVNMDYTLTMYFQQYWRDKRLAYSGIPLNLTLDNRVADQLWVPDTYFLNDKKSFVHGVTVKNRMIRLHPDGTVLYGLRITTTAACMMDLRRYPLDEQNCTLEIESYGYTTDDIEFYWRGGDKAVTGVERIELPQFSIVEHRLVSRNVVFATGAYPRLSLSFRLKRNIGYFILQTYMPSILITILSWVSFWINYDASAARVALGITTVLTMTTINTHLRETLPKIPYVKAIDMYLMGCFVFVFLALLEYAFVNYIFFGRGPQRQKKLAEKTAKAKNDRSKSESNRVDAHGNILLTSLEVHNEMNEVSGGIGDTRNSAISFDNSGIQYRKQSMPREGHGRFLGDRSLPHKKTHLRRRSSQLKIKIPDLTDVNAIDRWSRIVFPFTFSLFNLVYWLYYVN
T1 sequence (P47869 whole entry): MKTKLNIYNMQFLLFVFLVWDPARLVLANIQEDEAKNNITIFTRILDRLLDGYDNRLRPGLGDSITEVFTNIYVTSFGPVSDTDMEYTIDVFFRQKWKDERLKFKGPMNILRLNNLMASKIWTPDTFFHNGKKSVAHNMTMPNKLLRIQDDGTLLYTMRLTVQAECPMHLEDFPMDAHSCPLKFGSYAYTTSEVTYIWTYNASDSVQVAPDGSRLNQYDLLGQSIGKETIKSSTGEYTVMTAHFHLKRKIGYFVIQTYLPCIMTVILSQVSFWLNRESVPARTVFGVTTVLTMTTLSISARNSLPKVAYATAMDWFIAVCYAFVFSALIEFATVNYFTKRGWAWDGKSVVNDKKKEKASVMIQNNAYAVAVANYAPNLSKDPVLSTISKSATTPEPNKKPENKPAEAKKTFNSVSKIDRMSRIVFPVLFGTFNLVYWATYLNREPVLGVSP
In words: Displacement of [3H] Ro15-1788 from recombinant human GABAA alpha2 receptor plus beta-3-gamma-2 expressed in L(tk-) cells. The class given is cell-based.

Series [2] concerns the target T2, GABA-A receptor; alpha-1/beta-3/gamma-2 (Homo sapiens) (UniProt P14867+P18507+P28472). The series is described as follows: Efficacy against recombinant human GABAA alpha1 receptor plus beta3gamma2 expressed in L(tk-) cells by whole cell patch clamp method relative to chlordiazepoxide. The class given is functional, cell-based. The gist of the method:
(§1)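 Whole-cell patch clamp on L(tk-) cells stably expressing the receptor (alpha plus beta3gamma2). GABA applied at an EC20-equivalent concentration. Modulation of the current measured with increasing test concentrations. Efficacy expressed relative to the maximal chlordiazepoxide response (set at 1.00) or as a percentage.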

Series [3] has as its target T3, GABA-A receptor; alpha-1/beta-3/gamma-2 (Homo sapiens, UniProt P14867+P18507+P28472).
T3 sequence (P14867 whole entry): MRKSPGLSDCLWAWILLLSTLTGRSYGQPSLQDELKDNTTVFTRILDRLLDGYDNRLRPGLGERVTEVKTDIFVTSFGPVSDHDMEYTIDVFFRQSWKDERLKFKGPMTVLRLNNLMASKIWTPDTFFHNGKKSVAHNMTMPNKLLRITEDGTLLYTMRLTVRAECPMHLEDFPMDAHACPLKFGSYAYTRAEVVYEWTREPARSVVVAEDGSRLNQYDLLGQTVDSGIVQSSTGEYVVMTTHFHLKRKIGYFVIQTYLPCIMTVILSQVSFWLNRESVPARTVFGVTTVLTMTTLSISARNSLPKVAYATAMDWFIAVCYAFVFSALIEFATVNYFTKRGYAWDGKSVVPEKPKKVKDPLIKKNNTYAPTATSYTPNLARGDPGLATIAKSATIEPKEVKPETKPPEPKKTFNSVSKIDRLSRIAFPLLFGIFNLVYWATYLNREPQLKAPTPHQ
T3 sequence (P18507 whole entry): T1 sequence (P18507 whole entry)
T3 sequence (P28472 whole entry): T1 sequence (P28472 whole entry)
The series is described as follows: Displacement of [3H]Ro 15-1788 from recombinant human GABAA alpha-1 receptor plus beta3gamma2 expressed in L(tk-) cells. The class given is cell-based. (In a radioligand displacement assay an active substance lowers the binding of a labelled ligand.)

For series [4], the target named is T2, GABA-A receptor; alpha-1/beta-3/gamma-2 (Homo sapiens). The series is described as follows: Efficacy against recombinant human GABAA alpha1 receptor plus beta-3-gamma-2 expressed in L(tk-) cells by modulation of chloride ion flux relative to chlordiazepoxide. The class given is functional, cell-based. The essentials: (§2)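 Same L(tk-) lines expressing beta3gamma2 with alpha1 or alpha3. 36Cl ion flux evoked by an EC20-equivalent concentration of GABA, measured in the presence of about 1000 x Ki of test compound. Efficacy expressed relative to the maximal chlordiazepoxide response (1.00). Mean of at least seven independent experiments.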

Series [5] deals with T4, GABA-A receptor; alpha-3/beta-3/gamma-2 (Homo sapiens) (UniProt P18507+P28472+P34903). In words: Efficacy against recombinant human GABAA alpha-3 receptor plus beta3gamma2 expressed in L(tk-) cells by modulation of chloride ion flux relative to chlordiazepoxide. The class given is functional, cell-based. The essentials: as §2
Series [6] concerns the target T4, GABA-A receptor; alpha-3/beta-3/gamma-2 (Homo sapiens). In words: Efficacy against recombinant human GABAA alpha3 receptor plus beta-3-gamma-2 expressed in L(tk-) cells by whole cell patch clamp method relative to chlordiazepoxide. The class given is functional, cell-based. The essentials: as §1
Background: In patch-clamp work, channel activity is measured electrically.

Series [7] is described as follows: Plasma clearance in rat at 1 mg/kg, iv or 1 mg/kg, po. The class given is ADME, organism-based. The gist of the method:
(§3)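 Rat pharmacokinetics after dosing at 1 mg/kg iv and 1 mg/kg po. Plasma clearance in mL/min/kg, half-life in h and volume of distribution in L/kg.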

Series [8] in a line: Half life in rat at 1 mg/kg, […] 1 mg/kg, po. The class given is ADME, organism-based. The note with it: in vivo. The essentials: as §3
Series [9] in a line: Volume of distribution in rat at 1 mg/kg, iv or 1 mg/kg, po. The class given is ADME, organism-based. The note with it: in vivo, read-out: Vdss. The gist of the method: as §3
The nature of series [10]: Oral bioavailability in rat at 1 mg/kg, iv or 1 mg/kg, po. The class given is ADME, organism-based. The note with it: in vivo. The essentials:
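Pharmacokinetics in rat, dog or rhesus after 1 mg/kg iv and 1 mg/kg po dosing. Plasma clearance (mL/min/kg), half-life (h), volume of distribution (L/kg) and oral bioavailability (%) were derived.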

Series [11] has as its target T2, GABA-A receptor; alpha-1/beta-3/gamma-2 (Homo sapiens). In words: Efficacy against recombinant human GABAA alpha-1 receptor plus beta3gamma2 expressed in L(tk-) cells by whole cell patch clamp method. The class given is functional, cell-based. The essentials: as §1

On to `CC(C)(O)c1ccn2c(-c3ccc(F)c(-c4cccnc4)c3)cnc2n1`, for which the Ki in series [1] was 4 nM. For the same compound, the Efficacy in [2] is 6%.

Take `Cc1cnn2c(-c3cccc(-c4ccccc4C#N)c3)cnc2c1`: the inhibition constant (Ki) in [3] is 13 nM; in series [1], 19 nM. The Efficacy in series [4] is -20%; in series [5], 26%.

With `CC(C)(O)c1cnn2c(-c3ccc(F)c(-c4c(F)cc(F)cc4C#N)c3)cnc2n1`, the Ki came out at 0.15 nM in series [3] and 1 nM in series [1]. Further, the Efficacy was found to be 37% in series [6] and 0% in [2]. In series [7], this compound registered a clearance of 1 mL/min/kg. Also, the half-life in series [8] was 69 h. Further, in [9], the Vd was found to be 5.8 L/kg. Moreover, the bioavailability in [10] amounted to 64%.

As to `CN1C(=O)CN=C(c2ccccc2)c2cc(Cl)ccc21`, the Efficacy worked out at 80% in series [6] and 93% in series [2].

Take `CC(C)(O)c1cnn2c(-c3ccc(F)c(-c4ccc(F)cc4C#N)c3)cnc2n1`: the Ki in series [3] came to 1.2 nM; in series [1], 2.1 nM. Further, the Efficacy is 43% in [6] and -15% in series [11]. The clearance in [7] amounted to 1.1 mL/min/kg. The same compound gave a half-life in series [8] of 38 h. For the same compound, in series [9], the Vd was 3.4 L/kg.

As to `Cc1ccn2c(-c3cccc(-c4ccccc4C#N)c3)cnc2c1`, in series [1], the Ki came out at 3.7 nM. The Efficacy in series [6] is 55%; in series [11], -10%.

Consider `CCO/N=C(\C)c1ccc2c(c1)ncn2-c1cccc(-c2cccnc2)c1`, for which the Ki in series [3] amounted to 2 nM; in series [1], 14 nM. Further, the figures for the Efficacy in series [6] and in [2] were 99% and 40%, respectively.

For `N#Cc1cc(F)ccc1-c1cc(-c2cnc3nc(C(F)(F)F)cnn23)ccc1F`, the Ki was 0.25 nM in series [3] and 0.8 nM in series [1]. The figures for the Efficacy in series [6] and in [11] were -6% and -13%, respectively.

Take `Cc1cnn2c(-c3cccc(-c4ccccc4C#N)c3)cnc2n1`: the inhibitory constant (Ki) in series [3] worked out at 1.5 nM; in series [1] it was 1.2 nM. Also, the Efficacy in [6] is 34%; in series [11], -21%.

For `N#Cc1cc(F)ccc1-c1cc(-c2cnc3nc(C(F)(F)F)ccn23)ccc1F`, the Ki in [1] was determined as 0.73 nM. The Efficacy is 25% in series [6] and -3% in [2].

Turning to `Cc1ccn2c(-c3cccc(-c4ccccc4C#N)c3)cnc2n1`, the inhibitory constant (Ki) in series [3] and in series [1] was 0.4 nM in each case. Further, the Efficacy in series [6] is 69%; in series [2], 7%.

These data come from ChEMBL document CHEMBL1149444, “Discovery of imidazo[1,2-b][1,2,4]triazines as GABA(A) alpha2/3 subtype selective agonists for the treatment of anxiety” (J Med Chem, 2006).
